Rows were chosen to be rich in hits. Some 3% of all compounds tested hit in one or more screens of this group.
XiGFP reactiv: activators of X-chromosome reactivation in mouse fibroblasts; XiGFP mouse fibroblasts, % GFP-positive cells imaging, 3 d; cells co-treated with 5-aza-dC sensitizer; scaled so ellipticine positive control = 100%; hit rate 0.055% among 360,000; activation, % at 7.58 µM;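 active = mean normalized replicate activation at least 10% and every replicate at or above 10%; inconclusive = only one of the two criteria met; inactive = mean below 10% and not all replicates reach 10%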;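 note: 0% = median of on-plate neutral control wells and 100% = ellipticine 6 µM median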
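System: XiGFP fibroblasts, SV40-immortalized. Medium: DMEM plus 5-aza-dC sensitizer. Doses: single point. Timing: 3 d treatment, 15 min room-temperature fixation. Control set: ellipticine 6 µM.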
esBAF inh: SWI/SNF esBAF complex inhibition. hit rate 2% among 350,000. mouse ES cells, Bmi1-luciferase knock-in reporter, 24 h; 100% = twice the neutral-well signal. reporter increase, % at 12.5 µM; in the data active = activation above about 40%; inconclusive = no clear call, values can overlap the other calls;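 note: 0% = median of the plate's neutral control wells and 100% = double that signal; a rise in the Bmi1 reporter signal indicates esBAF inhibition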
Wnt act: activators of Wnt/beta-catenin signaling; Wnt/beta-catenin reporter cell assay, activator, plate reader; activation, % at 9.35 µM; hit rate 1.2% among 300,000; in the data active = activation above about 30%, passing the limit was not always enough; inconclusive = no clear call, values can overlap the other calls;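 note: 0% = neutral control wells and 100% = positive control wells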
MITF act: activators of MITF-driven TRPM1 promoter activity in SK-MEL-5 cells. SK-MEL-5 TRPM1-promoter luciferase, 24 h; % of positive control, neutral wells = 0. hit rate 0.75% among 300,000. AID 588334. activation, % at 12.5 µM;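 active = mean activation of at least 80% with every replicate also reaching 80%; inconclusive = mean reaches 80% but some replicate falls short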;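 note: 0% = neutral control wells and 100% = parthenolide positive control wells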
NSD2 inh: NSD2 (human) methyltransferase inhibition; O96028; NSD2 peptide methylation, AlphaScreen, 120 min; inhibition, % at 12.5 µM; hit rate 0.54% among 310,000; AID 743445; in the data active = inhibition above about 50%
Casp6 inh: inhibitors of human caspase-6; purified caspase-6, Z-VEID-R110 cleavage fluorescence; inhibition, % at 12.5 µM; hit rate 0.53% among 350,000; AID 686996;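 active = mean inhibition across replicates at least about 35%, with every replicate also reaching that limit, limit read from the data; inconclusive = only one of the two criteria met; inactive = neither criterion met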;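 note: 0% = median of neutral control wells and 100% = no fluorescence left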
Target sequence (P55212 24-179 limits assumed): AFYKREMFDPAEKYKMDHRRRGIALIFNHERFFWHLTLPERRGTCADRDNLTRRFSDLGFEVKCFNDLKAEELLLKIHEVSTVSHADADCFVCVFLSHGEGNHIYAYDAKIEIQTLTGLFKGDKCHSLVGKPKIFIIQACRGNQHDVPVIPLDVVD
Target sequence (P55212 194-293 limits assumed): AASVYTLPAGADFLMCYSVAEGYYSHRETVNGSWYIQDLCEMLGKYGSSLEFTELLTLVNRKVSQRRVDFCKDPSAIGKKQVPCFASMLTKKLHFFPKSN
Starred values were filed as active, the others as inactive; ? = inconclusive; . = not tested or not shown.

SMILES | XiGFP reactiv | esBAF inh | Wnt act | MITF act | NSD2 inh | Casp6 inh
O=C(Nc1ccc(OC(F)(F)F)cc1)c1cnc2n(c1=O)CCS2 | 0.2 | 47.8* | 8.9 | 6.8 | . | -5.2
Cc1ccc(CSc2nc3c(c(N(C)C)n2)CCCC3)cc1 | . | -2.0 | . | 4.5 | 1.2 | .
Cc1cccc(-c2ccc([C@H]3[C@H]4CN(C(=O)c5ccc6c(c5)OCO6)CCCCN4[C@H]3CO)cc2)c1 | 0.0 | 4.7 | . | . | . | -5.3
O=C(NCC1CCCO1)c1ccccc1 (configuration not stated) | . | -5.9 | -0.2 | -8.0 | -2.5 | .
CC(C)NC(=O)Nc1ccc2c(c1)CC(=O)N(C)C[C@@H](C)[C@H](CN(C)C)O2 | 0.1 | . | . | . | . | .
C=C(C)c1sc(-c2ccc(Cl)cc2)nc1C | 0.3 | 49.5* | 25.4 | 74.0 | . | -3.9
COc1ccccc1C(=O)O/N=C(\N)c1ccccn1 | 0.1 | -36.3 | 53.9* | . | -1.6 | 1.6
CCOC(=O)c1ccc(-c2ccc(CO)o2)cc1 | . | 38.3 | 45.1* | . | -1.7 | .
COc1ccc(N=c2cc(-c3ccc(OC)cc3)oc3ccccc23)cc1 | 0.3 | . | 118.8* | 20.3 | 4.2 | .
COc1ccccc1N1C(=O)Cc2ccccc2C1=O | 0.0 | 1.9 | -2.1 | 2.3 | . | 48.8*
COc1ccc(NC(=O)c2cc(C)on2)cc1OC | . | 10.2 | . | 0.5 | -3.0 | .
Cc1ccc(C(=O)O/N=C(\N)c2ccc(Br)cc2)cc1C | . | 53.1* | . | 54.5 | 0.1 | .
COc1ccccc1C(=O)Nc1nsc(-c2ccccc2)n1 | 0.1 | 45.6* | ? | ? | 0.0 | 2.9
O=C(N/N=C/c1ccnc2ccccc12)c1ccccc1O | -0.1 | 54.7* | 7.8 | 29.0 | 0.7 | 0.6
c1ccc(OCCNc2ccn3nc(-c4cccs4)cc3n2)cc1 | 0.0 | 64.0* | -2.0 | . | 7.7 | 1.0
Cc1ccccc1OC1(C)CCN(Cc2ccc(-c3ccccn3)cc2)C1 (configuration not stated) | 0.2 | -7.0 | -1.1 | . | 1.2 | 84.5*
C[C@@H](NC(=O)[C@@H]1[C@@H](CO)[C@@H]2Cn3c(cccc3=O)[C@@H]2N1CC1CCCC1)c1ccccc1 | -0.1 | 1.1 | . | . | . | .
COc1ccc(/C=C/c2cc(O)cc(OC3OC(CO)C(O)C(O)C3O)c2)cc1 (configuration not stated) | -0.1 | -34.0 | 49.4* | 116.8* | . | .
CCc1cc2c(=O)c(-c3cscn3)coc2cc1O | . | 90.0* | 5.4 | 24.6 | 0.5 | .
O=C(Nc1ncc(Cc2cccc(Cl)c2)s1)C1CCCO1 (configuration not stated) | . | . | . | 96.7* | -1.7 | .
CC(=O)c1ccc(NC(=O)CSc2nc(=O)cc(N)n2-c2ccccc2)cc1 | -0.1 | 63.2* | 11.9 | 67.3 | 1.1 | .
CCCN(C)C[C@@H]1Oc2cc(-c3cncnc3)ccc2S(=O)(=O)N([C@@H](C)CO)C[C@@H]1C | -0.9 | -7.1 | . | . | . | .
C[C@H](CO)N1C[C@H](C)[C@H](CN(C)Cc2ccccc2)Oc2ccc(NC(=O)CCN3CCOCC3)cc2CC1=O | 0.3 | 9.0 | . | . | . | -1.2
Cc1ccc(-c2ccc([C@H]3[C@@H](CO)N4C(=O)CN(C(=O)c5ccncc5)C[C@@H]34)cc2)cc1 | 0.1 | . | . | . | . | -3.5
CC1(C)CC(=O)C=C(c2ccc(Oc3ccccc3)cc2)C1 | 0.7 | 68.4* | 26.4 | 70.3 | . | -1.0
SMILES | XiGFP reactiv | esBAF inh | Wnt act | MITF act | NSD2 inh | Casp6 inh
CN(C)c1ccccc1-c1csc(N2CCC(C(N)=O)CC2)n1 | 0.0 | 70.1* | 16.9 | 96.6* | . | 0.8
Cc1nc(N)sc1-c1csc(Nc2cccc(O)c2)n1 | -0.1 | 1.4 | 4.8 | 29.2 | 5.4 | 15.9
CCOC(=O)c1sc(=NC(=O)c2c(F)cccc2F)n(C)c1C | 0.0 | 54.0* | 13.5 | 50.5 | 0.3 | -1.3
O=C(C[C@@H]1C=C[C@H](NC(=O)C2CC2)[C@@H](CO)O1)NCc1ccncc1 | 0.0 | 4.2 | . | . | . | -3.0
CCCNC(=O)N1CC2(CN(C)C2)c2c(n(C)c3cc(OC)ccc23)[C@@H]1CO | 0.4 | . | . | . | . | .
CCC(=O)Nc1cccc(-c2ccc(N3CCC(C)CC3)nn2)c1 | 0.2 | -57.9 | 27.4 | 6.8 | 0.7 | -1.8
C[C@H]1CN(C)C(=O)c2cccc(NS(C)(=O)=O)c2O[C@@H]1CN(C)S(C)(=O)=O | 0.3 | . | . | . | . | .
C#CCOc1ccc(/C=C2/C(=O)N(c3ccc(S(N)(=O)=O)cc3)N=C2C)cc1OC | 0.0 | -5.7 | -3.0 | . | 5.2 | 39.0*
COC(=O)c1ccc(NC(=O)Nc2ccccc2F)cc1 | 0.4 | 19.9 | -3.1 | 25.4 | 2.6 | 3.7
COc1ccc(C(=O)Nc2cc(Cl)ccc2OC(=O)c2ccc(OC)cc2)cc1 | . | 69.2* | . | 64.3 | . | .
O=C(Cn1cc2c(n1)CCCC2)Nc1cc(-c2cccc(Cl)c2)no1 | 0.2 | 50.6* | 5.6 | . | . | 2.5
CO[C@@H]1CN(C)C(=O)c2cc(NC(C)=O)ccc2OC[C@H](C)N(C(=O)c2ccccn2)C[C@@H]1C | -0.1 | -2.8 | . | . | . | -0.4
CC(C)(C)NC(=O)CSc1nc(-c2ccc(F)cc2)cs1 | -0.2 | . | 37.5* | 71.1 | -4.5 | 1.2
CC1(C)CSC(=NCCc2ccccc2)N1C(=O)c1ccc(C#N)cc1 | 0.1 | . | 8.4 | 13.6 | 34.9 | 0.1
COc1ccc(C2CC(c3ccc(Br)cc3)=NN2C(=S)Nc2ccccc2)cc1 (configuration not stated) | 0.0 | 44.6* | 5.7 | 36.2 | -2.2 | 17.8
O=C(c1ccccc1)c1ccc(Cn2cc(-c3ccccc3)nn2)cc1 | -0.1 | 15.0 | 3.2 | 28.8 | . | 4.4
Cc1ccc(S(=O)(=O)N2C[C@@H](O)COC[C@H]3O[C@H](CC(=O)N[C@H]4CCN(Cc5ccccc5)C4)CC[C@@H]32)cc1 | 0.0 | -3.0 | . | . | . | 1.2
O=C(c1cccc(F)c1)N1C[C@@H]2[C@H](c3ccccc31)[C@@H](CO)N2C(=O)C1CC1 | 0.0 | 6.9 | . | . | . | 1.4
CC(Oc1ccccc1)C(=O)Nc1cccc(NC(=O)c2ccco2)c1 (configuration not stated) | -0.2 | -6.7 | 3.4 | -10.6 | 7.4 | 38.8*
O=C(CCN1CCCCC1)NCC[C@H]1CC[C@@H](NC(=O)C2CCCC2)[C@@H](CO)O1 | 0.0 | 3.0 | . | . | . | -1.3
C[C@H](CO)N1C[C@H](C)[C@@H](CN(C)C(=O)Nc2ccc(F)cc2)OCCCC[C@H](C)Oc2ccc(N(C)C)cc2C1=O | -1.2 | 2.6 | . | . | . | -0.5
O=C(CCS(=O)(=O)c1ccc(Br)cc1)Nc1cc(F)ccc1F | -0.1 | . | -4.7 | -7.5 | -2.3 | 58.8*
COc1cc(NC(=S)NC(=O)c2ccco2)ccc1NC(=O)C(C)C | 0.3 | . | 0.6 | 8.4 | 11.7 | 3.0
Nc1c(C(=O)c2ccc(Cl)cc2)sc2nc3c(cc12)CCC3 | 0.2 | . | -3.1 | 152.5* | -1.3 | -1.2
CN(Cc1ccco1)c1ncnc2ccc(-c3ccoc3)cc12 | 0.2 | -10.3 | 2.6 | 8.0 | . | 39.5*

Screening data as filed in PubChem BioAssay.
